For the first data set, the target named is T1, Aromatase (Homo sapiens, UniProt P11511).
T1 sequence (P11511 whole entry): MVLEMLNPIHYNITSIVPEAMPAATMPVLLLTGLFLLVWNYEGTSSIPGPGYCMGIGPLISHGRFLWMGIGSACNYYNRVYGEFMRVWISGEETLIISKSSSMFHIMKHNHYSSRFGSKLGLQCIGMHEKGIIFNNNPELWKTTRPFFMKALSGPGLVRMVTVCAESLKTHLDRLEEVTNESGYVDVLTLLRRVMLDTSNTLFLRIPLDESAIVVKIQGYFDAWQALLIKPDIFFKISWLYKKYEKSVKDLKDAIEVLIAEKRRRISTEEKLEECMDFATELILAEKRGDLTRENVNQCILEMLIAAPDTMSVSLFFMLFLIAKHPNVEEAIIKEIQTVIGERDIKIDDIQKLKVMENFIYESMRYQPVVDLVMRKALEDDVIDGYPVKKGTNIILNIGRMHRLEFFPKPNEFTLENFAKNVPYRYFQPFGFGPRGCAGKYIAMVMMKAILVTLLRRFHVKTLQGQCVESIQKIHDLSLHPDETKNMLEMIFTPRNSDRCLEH
Briefly: Inhibition of CYP19 in human H295R cells using [1beta-3H(N)]-androst-4-ene-3,17-dione at 10 uM after 24 hrs by tritiated water release assay. In kind it is cell-based.
Settings: not given; call rule not given here
The essentials: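 Cells were then incubated 2 h with 0.5 µM [1β-3H(N)]-androst-4-ene-3,17-dione. Read-out is tritiated water release, expressed as % of untreated cells. Means ± SEM of two independent experiments, each in triplicate.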
For `CCOC(=O)c1cc(C)nc2c1ccc1[nH]ccc12`, the “inhibition (INH)” value is “Not Active”.

Turning to `CCOC(=O)c1cc(-c2ccccc2)nc2ccc3c(ccn3CC)c12`, the “inhibition (INH)” value is reported as “Not Active”.

As to `CCn1ccc2c3c(C(=O)O)cc(-c4ccccc4)nc3ccc21`, the “inhibition (INH)” value is recorded as “Not Active”.

As to `Cc1cc(C(=O)O)c2ccc3[nH]ccc3c2n1`, the “inhibition (INH)” value is given as “Not Active”.

Regarding `CCOC(=O)c1cc(-c2ccccc2)nc2c1ccc1[nH]ccc12`, the “inhibition (INH)” value was “Active”.

`CCOC(=O)c1cc(-c2ccc(OC)cc2)nc2c1ccc1[nH]ccc12`: the “inhibition (INH)” value is “Active”.

Consider `CCn1ccc2c3nc(-c4ccccc4)cc(CO)c3ccc21`, for which the “inhibition (INH)” value was “Not Active”.

In another data set the target is T1, Aromatase. Nature of the data set: Activation of aromatase in human H295R cells using [1beta-3H(N)]-androst-4-ene-3,17-dione as substrate at 0.1 uM after 24 hrs by tritiated water release assay.
Settings: not given
As to `Cc1cc(C(=O)O)c2ccc3[nH]ccc3c2n1`, the outcome was Active.

A further data set relates to HT-29. Nature of the data set: Growth inhibition of non-estrogen-sensitive human HT-29 cells after 72 hrs by MTT assay. It counts as functional. To be noted: HT-29, 72 h. A digest of the protocol:
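Cells were seeded at 8x10^3 per well and left 18 h at 37 °C, 5% CO2, then exposed 72 h to compound at several concentrations from 10 mM DMSO stocks (final DMSO ≤0.25%). Jurkat, RS4;11 and SEM were grown in RPMI-1640; H295R in DMEM-F12 with 2% FBS plus insulin-transferrin-selenium. Viability read by MTT.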
Background: Tetrazolium dyes change colour on reduction, which living cells bring about.
As for `CCOC(=O)c1cc(-c2ccccc2)nc2c1ccc1[nH]ccc12`, the 50% growth inhibitory concentration (GI50) (as a rule, the concentration at which growth is held to half of that of the control) amounted to 17.2 µM. In other words, the double-digit micromolar range.

`CCOC(=O)c1cc(-c2ccc(OC)cc2)nc2c1ccc1[nH]ccc12` gave a 50% growth inhibitory concentration (GI50) of 1.9 µM.

The next data set addresses T1, Aromatase. Briefly: Inhibition of aromatase (unknown origin) using 7-methoxy-4-trifluoromethylcoumarin as substrate after 30 mins by fluorimetric analysis.
Settings: not given
The essentials:
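Recombinant CYP19 from a high-throughput screening kit, with 7-methoxy-4-trifluoromethylcoumarin as substrate. Enzyme/substrate mix was then added for 30 min at 37 °C before stop reagent. Fluorescence read at λex 410 / λem 530 nm. IC50 given as mean ± SEM of three independent experiments run in duplicate.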
Take `CCOC(=O)c1cc(C)nc2c1ccc1[nH]ccc12`: the IC50 (usually the midpoint of a concentration-inhibition curve) was over 10 µM.

Turning to `CCOC(=O)c1cc(-c2ccccc2)nc2ccc3c(ccn3CC)c12`, the IC50 was over 10 µM.

`CCn1ccc2c3c(C(=O)O)cc(-c4ccccc4)nc3ccc21` came in with an IC50 of 1.47 µM.

`Cc1cc(C(=O)O)c2ccc3[nH]ccc3c2n1` returned a 50% inhibitory concentration (IC50) of over 10 µM.

Molecule `CCOC(=O)c1cc(-c2ccccc2)nc2c1ccc1[nH]ccc12` gave a 50% inhibitory concentration (IC50) of over 10 µM.

Turning to `CCOC(=O)c1cc(-c2ccc(OC)cc2)nc2c1ccc1[nH]ccc12`, the IC50 was over 10 µM.

`CCn1ccc2c3nc(-c4ccccc4)cc(CO)c3ccc21` gave an IC50 of over 10 µM.
